Activity calls are given as the source filed them.
What was measured:
Cannabinoid receptor 2 [1] = molecular target: T1, Cannabinoid receptor 2 (Homo sapiens, UniProt P34972); experiment: Agonist activity at human CB2 receptor expressed CHO cells by [35S]GTPgamma binding assay; format: functional, cell-based
Cannabinoid receptor 2 [2] = molecular target: T1, Cannabinoid receptor 2; experiment: Inverse agonist activity at human recombinant CB2 receptor expressed CHO cells membrane by [35S]GTPgamma binding assay relative to 2-((1R,2R,5R)-5-hydroxy-2-(3-hydroxypropyl)cyclohexyl)-5-(2-methyloctan-2-yl)phenol; format: functional, cell membranes
In short: (§1)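 GTPγ[35S] binding in CHO membranes expressing recombinant hCB1 or hCB2. Membranes preincubated with GDP (30 μM solution) on ice for at least 15 min, then mixed with GTPγ[35S] and WGA SPA beads. Incubated 1 h at room temperature, centrifuged, held 1 h more, then counted. Eight concentrations (0.001–10 μM) in duplicate, reported as the mean of two. Emax expressed as % of the reference agonist.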

Cannabinoid receptor 1 [3] = molecular target: T2, Cannabinoid receptor 1 (Homo sapiens, UniProt P21554); experiment: Inverse agonist activity at human recombinant CB1 receptor expressed CHO cells membrane by [35S]GTPgamma binding assay; format: functional, cell membranes; in short: as §1
Cannabinoid receptor 2 [4] = molecular target: T1, Cannabinoid receptor 2; experiment: Inverse agonist activity at human recombinant CB2 receptor expressed CHO cells membrane by [35S]GTPgamma binding assay; format: functional, cell membranes; in short: as §1
Cannabinoid receptor 1 [5] = molecular target: T2, Cannabinoid receptor 1; experiment: Inverse agonist activity at human recombinant CB1 receptor expressed CHO cells membrane by [35S]GTPgamma binding assay relative to 2-((1R,2R,5R)-5-hydroxy-2-(3-hydroxypropyl)cyclohexyl)-5-(2-methyloctan-2-yl)phenol; format: functional, cell membranes; in short: as §1
Cannabinoid receptor 2 [6] = molecular target: T1, Cannabinoid receptor 2; experiment: Binding affinity to CB2 receptor
In short: (§2)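 Competition binding on membranes of CHO-K1 cells expressing hCB2 (0.25 μg protein/well). Buffer was 50 mM Tris pH 7.4, 2.5 mM EDTA, 0.5% BSA, with 1 nM [3H]-labelled reference ligand. Nonspecific binding defined with 10 μM unlabelled ligand. Incubated 60 min at 30 °C, then filtered and counted by liquid scintillation. Duplicates at several concentrations. IC50 from a one-site fit, converted to Ki by Cheng–Prusoff.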

Rattus norvegicus [7] = experiment: Inhibition of (3-benzyl-3-methyl-2,3-dihydrobenzofuran-6-yl)(piperidin-1-yl)methanone-induced antiallodynic activity in L5/L6 spinal nerve tight ligated neuropathic pain Sprague-Dawley rat model assessed as paw withdrawal threshold at 10 mg/kg, ip administered 15 mins before 3-benzyl-3-methyl-2,3-dihydrobenzofuran-6-yl)(piperidin-1-yl)methanone challenge; format: functional, organism-based; set-up: dose 10 mg/kg
In short: (§3)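 Adult male Sprague–Dawley rats (120–150 g). Left L5 and L6 spinal nerves tightly ligated with 6–0 silk under isoflurane. Tested 10–14 days after ligation. Drugs given ip. Vehicle was N-methylpyrrolidone 30%, propylene glycol 30%, ethanol 10%, Cremophor 10% and water. For […], given 15 min before the ip CB2 agonist. Von Frey up–down 50% withdrawal threshold (cutoff 15 g) and %MPE, n = 5 per group.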

Cannabinoid receptor 2 [8] = molecular target: T1, Cannabinoid receptor 2; experiment: Displacement of [3H] 2-((1R,2R,5R)-5-hydroxy-2-(3-hydroxypropyl)cyclohexyl)-5-(2-methyloctan-2-yl)phenol from human CB2 receptor expressed CHO-K1 cells by liquid scintillation counting; format: cell-based; in short: as §2
Rattus norvegicus [9] = experiment: Antiallodynic activity in Sprague-Dawley rat L5/L6 spinal nerve tight ligated neuropathic pain model assessed as paw withdrawal threshold at 10 mg/kg, ip […] ipsilateral injured paw; format: functional, organism-based; set-up: dose 10 mg/kg; in short: as §3
Cannabinoid receptor 2 [10] = molecular target: T1, Cannabinoid receptor 2; experiment: Inverse agonist activity at CB2 receptor; format: functional; in short: as §1
Cannabinoid receptor 2 [11] = molecular target: T1, Cannabinoid receptor 2; experiment: Binding affinity to CB2 receptor by competition binding assay; in short: as §2

T1 sequence (P34972 whole entry): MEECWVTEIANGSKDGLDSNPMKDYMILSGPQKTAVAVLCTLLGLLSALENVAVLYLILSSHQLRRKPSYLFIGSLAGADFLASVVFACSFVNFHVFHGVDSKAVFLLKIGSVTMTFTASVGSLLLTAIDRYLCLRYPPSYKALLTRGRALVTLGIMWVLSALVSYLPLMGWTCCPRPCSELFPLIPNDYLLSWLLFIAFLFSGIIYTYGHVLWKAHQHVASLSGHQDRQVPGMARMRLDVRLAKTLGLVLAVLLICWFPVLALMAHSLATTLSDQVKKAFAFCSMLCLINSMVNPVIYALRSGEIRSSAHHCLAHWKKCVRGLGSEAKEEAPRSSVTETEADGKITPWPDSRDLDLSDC
T2 sequence (P21554 whole entry): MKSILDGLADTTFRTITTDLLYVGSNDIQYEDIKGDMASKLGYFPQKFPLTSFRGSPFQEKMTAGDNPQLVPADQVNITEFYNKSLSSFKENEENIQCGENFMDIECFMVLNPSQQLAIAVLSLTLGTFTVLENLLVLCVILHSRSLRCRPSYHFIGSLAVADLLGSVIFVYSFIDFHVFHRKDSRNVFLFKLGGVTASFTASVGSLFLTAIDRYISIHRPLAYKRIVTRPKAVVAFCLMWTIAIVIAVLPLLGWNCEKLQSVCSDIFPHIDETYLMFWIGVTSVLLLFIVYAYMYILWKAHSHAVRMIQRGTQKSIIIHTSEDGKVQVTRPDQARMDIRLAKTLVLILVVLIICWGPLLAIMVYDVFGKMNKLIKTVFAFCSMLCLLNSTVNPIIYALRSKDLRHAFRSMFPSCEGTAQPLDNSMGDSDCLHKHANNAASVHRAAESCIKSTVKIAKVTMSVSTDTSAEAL

| SMILES | Emax (Cannabinoid receptor 2 [2]) [%] | EC50 (Cannabinoid receptor 1 [3]) [µM] | EC50 (Cannabinoid receptor 2 [4]) [nM] | also measured |
| --- | --- | --- | --- | --- |
| COc1ccc(C(=O)c2c(C)n(CCN3CCOCC3)c3cc(I)ccc23)cc1 | – | – | – | EC50 (Cannabinoid receptor 2 [1]): 76.6 nM |
| CCCCCN1C(=O)/C(=N\NC(=O)CC2CCCCC2)c2ccc(OC)cc21 | -88 | > 10 | 43 | – |
| CCCCCN1C(=O)/C(=N\NC(=O)OC(C)(C)C)c2ccc(OC)cc21 | -97 | > 10 | 15.9 | – |
| CCCCCN1C(=O)/C(=N\NC(=O)CC(C)C)c2ccc(OC)cc21 | -78 | > 10 | 11.7 | – |
| CCCCN1C(=O)/C(=N\NC(=O)c2ccccc2)c2ccc(OC)cc21 | -95 | > 10 | – | – |
| COc1ccc2c(c1)N(CCC1CCCCC1)C(=O)/C2=N\NC(=O)c1ccccc1 | -104 | > 10 | – | – |
| COc1ccc2c(c1)N(CC1CCCCC1)C(=O)/C2=N\NC(=O)C1CCCCC1 | -69 | > 10 | 71.6 | – |
| CCCCCN1C(=O)/C(=N\NC(=O)C(C)(C)C)c2ccc(OC)cc21 | -78 | > 10 | 10 | – |
| CCCCCN1C(=O)/C(=N\NC(=O)c2ccccc2)c2ccc(OC)cc21 | -108 | 0.263 | – | Emax (Cannabinoid receptor 1 [5]): 41% |
| COc1ccc2c(c1)N(Cc1ccccc1)C(=O)/C2=N\NC(=O)c1ccccc1 | -96 | > 10 | – | – |
| CCCCCN1C(=O)/C(=N\NC(=O)C2CCCCC2)c2ccc(OC)cc21 | -105 | > 10 | 28.7 | – |
| CCCCCCN1C(=O)/C(=N\NC(=O)c2ccccc2)c2ccc(OC)cc21 | -92 | > 10 | 88.2 | Ki (Cannabinoid receptor 2 [6]): 89.9 nM; Activity (Rattus norvegicus [7]): Active; Ki (Cannabinoid receptor 2 [8]): 89.9 nM |
| CC1(Cc2ccccc2)COc2cc(C(=O)N3CCCCC3)ccc21 (centres undefined) | – | – | – | Activity (Rattus norvegicus [9]): Active |
| COCCN1C(=O)/C(=N\NC(=O)c2ccccc2)c2ccc(OC)cc21 | -60 | > 10 | 492 | – |
| CCCCCN1C(=O)/C(=N\NC(=O)C(C)(C)O)c2ccc(OC)cc21 | -99 | > 10 | 14.7 | – |
| CN(c1ccc2c(c1)nc(Cc1ccc3c(c1)CCO3)n2CC1CCCCC1)S(=O)(=O)c1ccccc1 | – | – | – | Activity (Cannabinoid receptor 2 [6]): 0.7 nM; EC50 (Cannabinoid receptor 2 [10]): 2.2 nM; Ki (Cannabinoid receptor 2 [11]): 1.2 nM |
| CCCCCN1C(=O)/C(=N\NC(=O)CN2CCOCC2)c2ccc(OC)cc21 | -80 | > 10 | 13.3 | – |
| COc1ccc2c(c1)N(CC1CCCCC1)C(=O)/C2=N\NC(=O)c1ccccc1 | -82 | – | – | Emax (Cannabinoid receptor 1 [5]): 40.8% |
